Data set [1] is described as follows: Displacement of [125I]IMPY from amyloid beta (1-42) aggregates. In a few lines: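 Synthetic Aβ(1–42) dissolved at 0.25 mg/mL in 10 mM sodium phosphate, 1 mM EDTA, pH 7.4, aggregated 42 h at 37 °C with gentle constant shaking. Competition against [125I]IMPY (2200 Ci/mmol, >95% radiochemical purity). Filter-bound radioactivity gamma-counted, specific binding under 15% of total. IC50 from displacement curves, Ki by Cheng-Prusoff. Mean ± SEM of 3–6 independent experiments.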
In general terms: In a radioligand displacement assay an active substance lowers the binding of a labelled ligand.

Data set [2] relates to Liver. Nature of the data set: Biodistribution in ddY mouse liver at 0.5 uCi, iv after 30 mins. It is filed as ADME, organism-based. The settings on record: in vivo, 0.5 h. In a few lines: (§1)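 Normal male-unspecified ddY mice (5-week-old, 22–25 g) given radioiodinated ligand by tail-vein injection, killed at set times post-injection. Organs removed and weighed, radioactivity counted in a gamma counter. Expressed as % injected dose per gram, stomach as % injected dose per organ. Mean (s.d.) of 3–5 animals per time point.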

For data set [3], the system named is Heart. Nature of the data set: Biodistribution in ddY mouse heart at 0.5 uCi, iv after 60 mins. It is filed as ADME, organism-based. The settings on record: in vivo, 1 h. In a few lines:
as §1

For data set [4], the system named is Spleen. Nature of the data set: Biodistribution in ddY mouse spleen at 0.5 uCi, iv after 2 mins. It counts as ADME, organism-based. The settings on record: in vivo. The procedure, abridged: as §1
Data set [5] has as its system Brain. The data set can be described thus: Biodistribution in ddY mouse brain at 0.5 uCi, iv after 2 mins. It counts as ADME, organism-based. Particulars: in vivo. The procedure, abridged: as §1
Data set [6] deals with Intestine. The data set can be described thus: Biodistribution in ddY mouse intestine at 0.5 uCi, iv after 60 mins. It is filed as ADME, organism-based. The settings on record: in vivo, 1 h. The procedure, abridged:
as §1

The subject of data set [7] is Kidney. The data set can be described thus: Biodistribution in ddY mouse kidney at 0.5 uCi, iv after 60 mins. It is filed as ADME, organism-based. The settings on record: in vivo, 1 h. The procedure, abridged: as §1
Data set [8] deals with Pancreas. Nature of the data set: Biodistribution in ddY mouse pancreas at 0.5 uCi, iv after 2 mins. The settings on record: in vivo. It is filed as ADME, organism-based. The procedure, abridged: as §1
Data set [9] concerns Liver. Nature of the data set: Biodistribution in ddY mouse liver at 0.5 uCi, iv after 10 mins. It counts as ADME, organism-based. Particulars: in vivo. The procedure, abridged: as §1
For data set [10], the system named is Kidney. Nature of the data set: Biodistribution in ddY mouse kidney at 0.5 uCi, iv after 30 mins. It is filed as ADME, organism-based. Particulars: in vivo, 0.5 h. The procedure, abridged:
as §1

Data set [11] concerns Stomach. The data set can be described thus: Biodistribution in ddY mouse stomach at 0.5 uCi, iv after 30 mins. It counts as ADME, organism-based. Particulars: in vivo, 0.5 h. The procedure, abridged:
as §1

In data set [12] the test system is Pancreas. The data set can be described thus: Biodistribution in ddY mouse pancreas at 0.5 uCi, iv after 60 mins. It counts as ADME, organism-based. The settings on record: in vivo, 1 h. In a few lines:
as §1

In data set [13] the test system is Blood. Nature of the data set: Biodistribution in ddY mouse blood at 0.5 uCi, iv after 30 mins. Particulars: in vivo, 0.5 h. It is filed as ADME, organism-based. The procedure, abridged:
as §1

Data set [14] concerns Stomach. The data set can be described thus: Biodistribution in ddY mouse stomach at 0.5 uCi, iv after 60 mins. Particulars: in vivo, 1 h. It counts as ADME, organism-based. The procedure, abridged:
as §1

Data set [15] concerns Blood. The data set can be described thus: Biodistribution in ddY mouse blood at 0.5 uCi, iv after 10 mins. It counts as ADME, organism-based. Particulars: in vivo. In a few lines: as §1
For data set [16], the system named is Heart. Nature of the data set: Biodistribution in ddY mouse heart at 0.5 uCi, iv after 30 mins. The settings on record: in vivo, 0.5 h. It counts as ADME, organism-based. The procedure, abridged: as §1
The subject of data set [17] is Brain. Nature of the data set: Biodistribution in ddY mouse brain at 0.5 uCi, iv after 60 mins. It counts as ADME, organism-based. Particulars: in vivo, 1 h. In a few lines:
as §1

The subject of data set [18] is Liver. The data set can be described thus: Biodistribution in ddY mouse liver at 0.5 uCi, iv after 2 mins. It is filed as ADME, organism-based. The settings on record: in vivo. In a few lines: as §1
In data set [19] the test system is Heart. Nature of the data set: Biodistribution in ddY mouse heart at 0.5 uCi, iv after 10 mins. It counts as ADME, organism-based. Particulars: in vivo. In a few lines:
as §1

Data set [20] has as its system Stomach. Nature of the data set: Biodistribution in ddY mouse stomach at 0.5 uCi, iv after 2 mins. It is filed as ADME, organism-based. Particulars: in vivo. The procedure, abridged: as §1
In data set [21] the test system is Intestine. Nature of the data set: Biodistribution in ddY mouse intestine at 0.5 uCi, iv after 30 mins. It counts as ADME, organism-based. The settings on record: in vivo, 0.5 h. The procedure, abridged:
as §1

Data set [22] concerns Spleen. Nature of the data set: Biodistribution in ddY mouse spleen at 0.5 uCi, iv after 10 mins. It is filed as ADME, organism-based. Particulars: in vivo. In a few lines: as §1
Data set [23] has as its system Intestine. Nature of the data set: Biodistribution in ddY mouse intestine at 0.5 uCi, iv after 2 mins. It counts as ADME, organism-based. The settings on record: in vivo. The procedure, abridged:
as §1

For data set [24], the system named is Blood. The data set can be described thus: Biodistribution in ddY mouse blood at 0.5 uCi, iv after 2 mins. It counts as ADME, organism-based. The settings on record: in vivo. In a few lines:
as §1

In data set [25] the test system is Spleen. Nature of the data set: Biodistribution in ddY mouse spleen at 0.5 uCi, iv after 60 mins. The settings on record: in vivo, 1 h. It is filed as ADME, organism-based. The procedure, abridged: as §1
Data set [26] concerns Blood. Nature of the data set: Biodistribution in ddY mouse blood at 0.5 uCi, iv after 60 mins. It counts as ADME, organism-based. The settings on record: in vivo, 1 h. In a few lines:
as §1

Data set [27] concerns Spleen. The data set can be described thus: Biodistribution in ddY mouse spleen at 0.5 uCi, iv after 30 mins. It counts as ADME, organism-based. The settings on record: in vivo, 0.5 h. In a few lines:
as §1

The subject of data set [28] is Pancreas. The data set can be described thus: Biodistribution in ddY mouse pancreas at 0.5 uCi, iv after 30 mins. It counts as ADME, organism-based. Particulars: in vivo, 0.5 h. The procedure, abridged: as §1
Data set [29] has as its system Heart. Nature of the data set: Biodistribution in ddY mouse heart at 0.5 uCi, iv after 2 mins. It is filed as ADME, organism-based. Particulars: in vivo. In a few lines:
as §1

In data set [30] the test system is Stomach. The data set can be described thus: Biodistribution in ddY mouse stomach at 0.5 uCi, iv after 10 mins. The settings on record: in vivo. It is filed as ADME, organism-based. In a few lines:
as §1

Data set [31] has as its system Brain. The data set can be described thus: Biodistribution in ddY mouse brain at 0.5 uCi, iv after 30 mins. The settings on record: in vivo, 0.5 h. It counts as ADME, organism-based. In a few lines: as §1
Data set [32] concerns Kidney. Nature of the data set: Biodistribution in ddY mouse kidney at 0.5 uCi, iv after 10 mins. It counts as ADME, organism-based. The settings on record: in vivo. In a few lines:
as §1

Data set [33] has as its system Intestine. The data set can be described thus: Biodistribution in ddY mouse intestine at 0.5 uCi, iv after 10 mins. It is filed as ADME, organism-based. Particulars: in vivo. In a few lines: as §1
Data set [34] deals with Kidney. Nature of the data set: Biodistribution in ddY mouse kidney at 0.5 uCi, iv after 2 mins. It counts as ADME, organism-based. Particulars: in vivo. The procedure, abridged: as §1
Data set [35] relates to Brain. The data set can be described thus: Biodistribution in ddY mouse brain at 0.5 uCi, iv after 10 mins. It counts as ADME, organism-based. Particulars: in vivo. In a few lines: as §1
Data set [36] concerns Pancreas. The data set can be described thus: Biodistribution in ddY mouse pancreas at 0.5 uCi, iv after 10 mins. It counts as ADME, organism-based. Particulars: in vivo. The procedure, abridged: as §1
The subject of data set [37] is Liver. The data set can be described thus: Biodistribution in ddY mouse liver at 0.5 uCi, iv after 60 mins. It counts as ADME, organism-based. Particulars: in vivo, 1 h. In a few lines:
as §1

As usually defined, the Ki is the equilibrium dissociation constant of an inhibitor or competing ligand from its target. A low value points to a stronger hold on the target. `CNc1ccc(-c2nc(-c3ccc(I)cc3)no2)cc1` registered a Ki in data set [1] of 14.3 nM.

On to `CNc1ccc(-c2nc(-c3ccc([125I])cc3)no2)cc1`, for which the Drug uptake with Liver [2] was 8.53 % ID/g; in the data set with Heart [3] it was 1.27 % ID/g; in the data set with Spleen [4], 4.58 % ID/g; in the data set on Brain [5] it was 1.44 % ID/g; in the data set on Intestine [6], 8.46 % ID/g; in the data set with Kidney [7] it was 3.02 % ID/g. The Drug uptake in the data set with Pancreas [8] is 3.34 % ID/g; with Liver [9], 12.37 % ID/g; in the data set on Kidney [10], 3.39 % ID/g; with Stomach [11] it was 4.89 % ID/organ; in the data set with Pancreas [12] it was 1.88 % ID/g; in the data set on Blood [13] it was 1.52 % ID/g. Also, the Drug uptake came out at 7.38 % ID/organ in the data set with Stomach [14]; 1.84 % ID/g in the data set on Blood [15]; 1.68 % ID/g in the data set on Heart [16]; 2.7 % ID/g in the data set with Brain [17]; 14.62 % ID/g in the data set on Liver [18]; 3.05 % ID/g with Heart [19]. Also, the Drug uptake was 1.08 % ID/organ in the data set with Stomach [20]; 5.67 % ID/g in the data set on Intestine [21]; 4.7 % ID/g in the data set with Spleen [22]; 1.36 % ID/g in the data set on Intestine [23]; 3.54 % ID/g with Blood [24]; 2.14 % ID/g in the data set with Spleen [25]. Also, the Drug uptake in the data set with Blood [26] worked out at 1.54 % ID/g; in the data set on Spleen [27], 2.84 % ID/g; with Pancreas [28], 3.06 % ID/g; in the data set on Heart [29] it was 9.51 % ID/g; in the data set on Stomach [30], 2.32 % ID/organ; in the data set on Brain [31], 2.56 % ID/g. In addition, the Drug uptake in the data set with Kidney [32] is reported as 5.3 % ID/g; with Intestine [33], 2.83 % ID/g; with Kidney [34] it was 9.53 % ID/g; in the data set with Brain [35] it was 1.98 % ID/g; in the data set on Pancreas [36] it was 3.91 % ID/g; in the data set with Liver [37], 7.3 % ID/g.

With `Oc1ccc(-c2nc(-c3ccc(I)cc3)no2)cc1`, the affinity in data set [1], expressed as Ki, was 47.1 nM.

`CN(C)c1ccc(-c2nc(-c3ccc(I)cc3)no2)cc1` gave a Ki in data set [1] of 15.4 nM.

These data come from ChEMBL document CHEMBL1157526, “Development of novel beta-amyloid probes based on 3,5-diphenyl-1,2,4-oxadiazole” (Bioorg Med Chem, 2008).
